The source of these data is ChEMBL document CHEMBL1153450, “Ligustrazine derivatives. Part 3: Design, synthesis and evaluation of novel acylpiperazinyl derivatives as potential cerebrocardiac vascular agents” (Bioorg Med Chem, 2009).

Data set [1] can be described thus: Antiplatelet activity in rabbit platelets assessed as inhibition of ADP-induced platelet aggregation at 200 uM by aggregometer. The class given is functional, Oryctolagus cuniculus. More on the design: scale not given: the % may be the effect or the level left. In a few lines: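 Rabbit blood anticoagulated with 3.8% trisodium citrate (0.3 ml per 2.7 ml blood). ADP and compound (200 µM) added in sequence, with blank and ADP-control cuvettes. Platelet-rich plasma from 270 g/5 min spin, platelet-poor plasma from 1000 g/10 min spin. Aggregation read on aggregometer and reported as mean aggregation rate A% (n = 6).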

The subject of a further data set is ECV-304. As to the kind of experiment: Protection against hydrogen peroxide-induced cell damage in human ECV304 cells treated 30 mins before hydrogen peroxide challenge measured after 6 hrs. The class given is functional, cell-based. In short, it runs like this:
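ECV-304 cells grown 24 h, then given fresh medium with compound at 12.5, 25, 50, 100 or 200 µM. After 0.5 h, 150 µM H2O2 added, then 6 h further incubation. Read-out is absorbance at 570 nm, mean ± SEM, n = 6. Proliferation rate = (OD compd − OD H2O2)/(OD control − OD H2O2) × 100%. EC50 derived by a pEC50 summation formula over proliferation rates.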

A short description of data set [2]: Half life in human. Particulars: in vivo. The class given is ADME, organism-based.

Molecules are shown by their SMILES. pEC50: −log10 of the molar value.

As for `Cc1nc(C)c(CN2CCN(C(=O)c3ccc(Cl)cc3)CC2)nc1C`, the Activity in data set [1] was 25.62%. In the data set with ECV-304, this compound gave a pEC50 of 3.68.

Turning to `Cc1nc(C)c(CN2CCN(C(=O)c3ccccc3I)CC2)nc1C`, the Activity in data set [1] is recorded as 25.45%. The same compound gave a pEC50 in the data set with ECV-304 of 4.17.

On to `Cc1nc(C)c(CN2CCN(S(C)(=O)=O)CC2)nc1C`, for which, in data set [1], the Activity was 33.51%. This compound gave a pEC50 in the data set on ECV-304 of 3.79.

With `Cc1nc(C)c(CN2CCN(C(=O)c3ccc([N+](=O)[O-])cc3)CC2)nc1C`, the Activity in data set [1] was 28.64%. Also, the pEC50 in the data set with ECV-304 is 3.34.

In the case of `Cc1nc(C)c(CN2CCN(C(=O)c3ccccc3O)CC2)nc1C`, the Activity in data set [1] is listed as 16.71%. Moreover, the negative-log EC50 (pEC50) in the data set on ECV-304 is 5.21.

On to `Cc1nc(C)c(CN2CCN(C(=O)c3cccnc3)CC2)nc1C`, for which the Activity in data set [1] turned out to be 5.08%. In the data set with ECV-304, this compound showed a pEC50 of 3.66.

Regarding `Cc1nc(C)c(C)nc1C` [LIGUSTRAZINE], in data set [1], the Activity amounted to 7.86%. In the data set on ECV-304, this compound gave a pEC50 of 3.81. The compound also gave a half-life in data set [2] of 2.89 h.

For `Cc1nc(C)c(CN2CCN(C(=O)c3cc([N+](=O)[O-])cc([N+](=O)[O-])c3)CC2)nc1C`, the Activity in data set [1] came to 15.67%. The negative-log EC50 (pEC50) with ECV-304 is 3.75.

On to `Cc1nc(C)c(CN2CCN(C(=O)c3ccco3)CC2)nc1C`, for which the Activity in data set [1] is listed as 21.76%. Also, the negative-log EC50 (pEC50) in the data set with ECV-304 is 4.43.

For the compound `Cc1nc(C)c(CN2CCN(C(=O)c3ccccc3Cl)CC2)nc1C`, the Activity in data set [1] came out at 27.24%. Besides, in the data set with ECV-304, the negative-log EC50 (pEC50) was 3.79.

`Cc1nc(C)c(CN2CCN(C(=O)c3ccncc3)CC2)nc1C`: in data set [1], the Activity came to 6.07%. The negative logarithm of the EC50 (pEC50) in the data set with ECV-304 was 4.53.

For the compound `COc1ccc(C(=O)N2CCN(Cc3nc(C)c(C)nc3C)CC2)cc1`, the Activity in data set [1] is given as 26.06%. The compound further gave a pEC50 in the data set on ECV-304 of 3.68.

As to `COc1ccc(/C=C/C(=O)N2CCN(Cc3nc(C)c(C)nc3C)CC2)cc1OC`, the Activity in data set [1] is given as 6.13%. Moreover, in the data set on ECV-304, the pEC50 was 3.55.

As to `Cc1nc(C)c(CN2CCN(C(=O)C(C)(C)Oc3ccc(Cl)cc3)CC2)nc1C`, the Activity in data set [1] was determined as 13.68%.

As for `COc1ccc(C(=O)N2CCN(Cc3nc(C)c(C)nc3C)CC2)cc1OC`, the Activity in data set [1] is reported as 29.06%. The compound also had a negative logarithm of the EC50 (pEC50) with ECV-304 of 3.77.

For `COc1ccccc1C(=O)N1CCN(Cc2nc(C)c(C)nc2C)CC1`, the Activity in data set [1] came out at 24.27%. This compound also showed a pEC50 in the data set with ECV-304 of 3.60.

In the case of `CC(=O)Oc1ccccc1C(=O)N1CCN(Cc2nc(C)c(C)nc2C)CC1`, in data set [1], the Activity came to 3.02%. This compound also had a negative logarithm of the EC50 (pEC50) in the data set on ECV-304 of 3.80.

In the case of `Cc1nc(C)c(CN2CCN(C(=O)c3ccccc3)CC2)nc1C`, the Activity in data set [1] was determined as 28.46%. Also, the negative logarithm of the EC50 (pEC50) with ECV-304 was 3.62.

Regarding `Cc1nc(C)c(CN2CCN(C(=O)Cc3ccc([N+](=O)[O-])cc3)CC2)nc1C`, in data set [1], the Activity is 18.24%. In addition, in the data set on ECV-304, the negative-log EC50 (pEC50) is 3.42.

Consider `Cc1nc(C)c(CN2CCN(C(=O)Cc3ccccc3)CC2)nc1C`, for which the Activity in data set [1] came to 25.59%. The same compound gave a negative-log EC50 (pEC50) in the data set with ECV-304 of 3.72.

As to `COc1cc(C(=O)N2CCN(Cc3nc(C)c(C)nc3C)CC2)cc(OC)c1OC`, in data set [1], the Activity came out at 14.26%. Moreover, the pEC50 in the data set with ECV-304 is 4.05.

Turning to `Cc1nc(C)c(CN2CCN(C(=O)CCc3ccccc3)CC2)nc1C`, the Activity in data set [1] worked out at 13.29%. Besides, the pEC50 in the data set with ECV-304 was 3.82.

Turning to `COc1ccc(OC)c(/C=C/C(=O)N2CCN(Cc3nc(C)c(C)nc3C)CC2)c1`, the Activity in data set [1] is recorded as 9.78%. Further, the negative logarithm of the EC50 (pEC50) with ECV-304 was 3.42.

Turning to `COc1cccc(/C=C/C(=O)N2CCN(Cc3nc(C)c(C)nc3C)CC2)c1OC`, the Activity in data set [1] was 8.78%. This compound showed a pEC50 in the data set with ECV-304 of 3.47.

In the case of `Cc1nc(C)c(CN2CCN(C(=O)c3ccc(Cl)cc3Cl)CC2)nc1C`, the Activity in data set [1] is reported as 16.08%. The compound also gave a negative-log EC50 (pEC50) in the data set with ECV-304 of 3.60.

`Cc1nc(C)c(CN2CCN(C(=O)c3cccc(Cl)c3)CC2)nc1C`: in data set [1], the Activity was 24.74%. This compound had a negative-log EC50 (pEC50) in the data set on ECV-304 of 3.92.

Turning to `Cc1nc(C)c(CN2CCN(C(=O)C(=O)c3ccccc3)CC2)nc1C`, the Activity in data set [1] is reported as 26.11%. Further, the negative-log EC50 (pEC50) in the data set with ECV-304 was 3.52.

On to `Cc1nc(C)c(CN2CCN(C(=O)c3ccc(I)cc3)CC2)nc1C`, for which the Activity in data set [1] is recorded as 25.17%. In the data set on ECV-304, this compound showed a negative logarithm of the EC50 (pEC50) of 3.90.

`COc1cc(/C=C/C(=O)N2CCN(Cc3nc(C)c(C)nc3C)CC2)ccc1OC(C)=O`: the Activity in data set [1] was found to be 5.84%.

For `Cc1nc(C)c(CN2CCN(S(=O)(=O)c3ccccc3)CC2)nc1C`, the Activity in data set [1] is given as 24.49%. In the data set on ECV-304, this compound had a pEC50 of 3.32.

For the compound `Cc1nc(C)c(CN2CCN(C(=O)/C=C/c3cccc([N+](=O)[O-])c3)CC2)nc1C`, the Activity in data set [1] is listed as 13.07%. Besides, the pEC50 with ECV-304 was 3.38.

For the compound `Cc1nc(C)c(CN2CCN(C(=O)CCl)CC2)nc1C`, the Activity in data set [1] was determined as 24.89%. For the same compound, the pEC50 in the data set on ECV-304 was 3.83.

On to `CCOC(=O)N1CCN(Cc2nc(C)c(C)nc2C)CC1`, for which the Activity in data set [1] is reported as 15.25%. The compound also gave a pEC50 in the data set with ECV-304 of 4.12.

Take `Cc1ccc(S(=O)(=O)N2CCN(Cc3nc(C)c(C)nc3C)CC2)cc1`: the Activity in data set [1] is reported as 25.13%.
